A word on the Ki: it is the dissociation constant of the complex between target and ligand, obtained from inhibition or displacement. One may read the EC50 as the concentration that produces a half-maximal response. One may read the inhibition as the drop in the measured response relative to a control, in per cent.

Each structure is given as a SMILES string. Activity calls are given as the source filed them. The rule behind the calls is not given here.

One assay has as its target Rhodesain (Trypanosoma brucei rhodesiense, UniProt Q95PM0). In words: Inhibition of Trypanosoma brucei rhodesiense rhodesain expressed in Pichia pastoris assessed as inhibition constant measured for 30 mins using Cbz-Phe-Arg-AMC as substrate by fluorescence assay. The essentials: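 Recombinant rhodesain, continuous fluorimetric assay with Cbz-Phe-Arg-AMC at 10 µM, ex 380/em 460 nm, read 30 min at room temperature. Buffer: 50 mM sodium acetate pH 5.5, 5 mM EDTA, 200 mM NaCl, 0.005% Brij 35; enzyme buffer has 5 mM DTT. Seven inhibitor concentrations. kobs from progress-curve fits, hyperbolic fit gives Kiapp, corrected with Km 0.9 µM to Ki. Two independent assays in duplicate.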

Assay [1] concerns the target Rhodesain (Trypanosoma brucei rhodesiense) (UniProt Q95PM0). As to the kind of experiment: Inhibition of Trypanosoma brucei rhodesiense rhodesain expressed in Pichia pastoris assessed as second order rate constant obtained from ratio of Kinact to Ki measured for 30 mins using Cbz-Phe-Arg-AMC as substrate by fluorescence assay. The essentials: (§1)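 Continuous rhodesain assay using 7 inhibitor concentrations spanning minimal to full inhibition, with 10 µM Cbz-Phe-Arg-AMC. Buffer: 50 mM sodium acetate pH 5.5, 5 mM EDTA, 200 mM NaCl, 0.005% Brij 35; enzyme buffer had 5 mM DTT instead. Read at room temperature for 30 min, ex 380/em 460 nm. kobs came from fitting progress curves to F = A(1−exp(−kobs·t)) + B. Fitting kobs against [I] hyperbolically gave kinac and Kiapp. Kiapp was corrected by (1+[S]/Km) with Km 0.9 µM, and k2nd = kinac/Ki. Each assay was run twice in duplicate.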

Assay [2] shares this target. In words: Inhibition of Trypanosoma brucei rhodesiense rhodesain expressed in Pichia pastoris assessed as first-order rate constant measured for 30 mins using Cbz-Phe-Arg-AMC as substrate by fluorescence assay. The method in brief: as §1
Assay [3] addresses T1, Procathepsin L (Homo sapiens, UniProt P07711). As to the kind of experiment: Inhibition of human Cathepsin L assessed as inhibition constant using Cbz-Phe-Arg-AMC as substrate by fluorescence assay.
Target sequence in this assay (P07711 whole entry): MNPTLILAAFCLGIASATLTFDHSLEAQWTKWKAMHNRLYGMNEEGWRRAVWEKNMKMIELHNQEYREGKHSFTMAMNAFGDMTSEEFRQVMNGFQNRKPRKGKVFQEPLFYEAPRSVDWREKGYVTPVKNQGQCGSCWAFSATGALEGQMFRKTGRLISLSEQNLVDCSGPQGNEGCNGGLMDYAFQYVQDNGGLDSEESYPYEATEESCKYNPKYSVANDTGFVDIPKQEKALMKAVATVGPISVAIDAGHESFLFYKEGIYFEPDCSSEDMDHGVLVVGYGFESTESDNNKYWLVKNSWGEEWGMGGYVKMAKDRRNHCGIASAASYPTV
Assay [4] concerns Trypanosoma brucei brucei. As to the kind of experiment: Antitrypanosomal activity against blood stage form of Trypanosoma brucei brucei 449 incubated for 24 hrs by ATPlite assay. The following applies: Trypanosoma brucei, 449, 24 h. The assay is classed as functional, organism-based. The essentials:
(§2)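 Bloodstream-form T. b. brucei 449 (Lister 427 descendant) cultured in HMI-9 with 10% FCS, penicillin/streptomycin and 0.2 µg/mL phleomycin at 37°C, 5% CO2. Cells seeded at 2500 cells/mL. Compounds from 5 mM stocks were serially diluted 1:2 to give 16.7 µM to 32.5 nM final. Controls: 0.3% DMSO (negative) and 10% DMSO (positive). Incubated 24 h or 48 h, in two separate triplicates. Viability read by ATPlite luminescence; EC50 taken from dose-response curves.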
Background: In ATP-based viability assays light output follows the ATP content of the culture.

The target in assay [5] is Rhodesain (Trypanosoma brucei rhodesiense) (UniProt Q95PM0). As to the kind of experiment: Inhibition of Trypanosoma brucei rhodesiense rhodesain expressed in Pichia pastoris at 50 uM measured for 30 mins using Cbz-Phe-Arg-AMC as substrate by fluorescence assay relative to control. The method in brief:
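Recombinant rhodesain screened with inhibitor at 50 µM against an equivalent DMSO negative control. AMC release from 10 µM Cbz-Phe-Arg-AMC was followed continuously for 30 min.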

Assay [6] has as its target T1, Procathepsin L. As to the kind of experiment: Inhibition of human Cathepsin L assessed as second order rate constant obtained from ratio of Kinact to Ki using Cbz-Phe-Arg-AMC as substrate by fluorescence assay.
Target sequence in this assay (P07711 114-333 limits assumed): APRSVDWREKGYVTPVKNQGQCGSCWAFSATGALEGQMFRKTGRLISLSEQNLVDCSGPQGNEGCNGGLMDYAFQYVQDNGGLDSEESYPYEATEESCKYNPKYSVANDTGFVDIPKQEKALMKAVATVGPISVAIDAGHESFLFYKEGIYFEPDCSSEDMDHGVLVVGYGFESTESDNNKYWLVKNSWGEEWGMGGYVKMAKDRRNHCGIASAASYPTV
Assay [7] addresses T1, Procathepsin L. As to the kind of experiment: Inhibition of human Cathepsin L assessed as first-order rate constant using Cbz-Phe-Arg-AMC as substrate by fluorescence assay.
Target sequence in this assay (P07711 114-333 limits assumed): as above
Assay [8] concerns Trypanosoma brucei brucei. In words: Antitrypanosomal activity against blood stage form of Trypanosoma brucei brucei 449 incubated for 48 hrs by ATPlite assay. The assay is classed as functional, organism-based. Conditions: Trypanosoma brucei, 449, 48 h. The method in brief:
as §2

Assay [9] addresses Rhodesain (Trypanosoma brucei rhodesiense) (UniProt Q95PM0). As to the kind of experiment: Irreversible inhibition of Trypanosoma brucei rhodesiense rhodesain expressed in Pichia pastoris at 0.005 to 0.5 nM measured for 30 mins using Cbz-Phe-Arg-AMC as substrate by fluorescence assay. The essentials: as §1

Rhodesain, sequence (Q95PM0 whole entry): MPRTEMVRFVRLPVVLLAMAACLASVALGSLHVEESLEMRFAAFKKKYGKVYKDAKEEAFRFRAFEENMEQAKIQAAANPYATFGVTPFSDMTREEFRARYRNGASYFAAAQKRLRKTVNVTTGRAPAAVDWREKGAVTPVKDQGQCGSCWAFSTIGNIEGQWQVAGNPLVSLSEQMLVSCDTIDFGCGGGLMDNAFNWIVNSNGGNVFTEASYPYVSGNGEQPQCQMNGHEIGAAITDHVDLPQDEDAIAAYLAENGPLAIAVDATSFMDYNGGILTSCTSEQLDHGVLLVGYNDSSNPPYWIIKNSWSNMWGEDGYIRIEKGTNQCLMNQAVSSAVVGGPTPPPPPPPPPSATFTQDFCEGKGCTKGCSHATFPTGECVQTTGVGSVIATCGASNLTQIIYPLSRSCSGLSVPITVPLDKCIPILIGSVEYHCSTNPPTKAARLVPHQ
Rhodesain (Trypanosoma brucei rhodesiense), sequence (Q95PM0 1-450): as the sequence (Q95PM0 whole entry) above

Take `CC(=O)/C=C/[C@H](CCc1ccccc1)NC(=O)[C@H](Cc1ccccc1)NC(=O)c1ccc(F)cc1F`: the Ki is 0.0006 nM at Rhodesain and 35 nM on Procathepsin L [3]. Also, the K was 107000 ×10³ /M/min in assay [1] and 52 ×10³ /M/min at Procathepsin L [6]. For the same compound, the Kinact in assay [2] was determined as 7e-05 min⁻¹; on Procathepsin L [7], 0.0015 min⁻¹. Also, the EC50 in assay [4] turned out to be 740 nM; in assay [8] it was 670 nM. This compound showed an inhibition in assay [5] of 85 to 100%.
As to `CC(=O)/C=C/[C@H](CCc1ccccc1)NC(=O)[C@H](Cc1ccccc1)NC(=O)c1ccc2c(c1)OCCO2`, the figures for the Ki at Rhodesain and at Procathepsin L [3] were 0.74 nM and 78.2 nM, respectively. The figures for the K (in assay [1]; on Procathepsin L [6]) were 7200 ×10³ /M/min and 102 ×10³ /M/min, respectively. Further, the Kinact in assay [2] is 0.0043 min⁻¹; at Procathepsin L [7], 0.0076 min⁻¹. For the same compound, in [5], the inhibition fell in the range of 85 to 100%.
As for `CCC(=O)/C=C/[C@H](CCc1ccccc1)NC(=O)[C@H](Cc1ccccc1)NC(=O)OCc1ccccc1`, the figures for the Ki at Rhodesain and on Procathepsin L [3] were 0.5 nM and 108 nM, respectively. Further, the K in assay [1] was determined as 1800 ×10³ /M/min; on Procathepsin L [6], 67 ×10³ /M/min. For the same compound, the Kinact in [2] stood at 0.00082 min⁻¹; on Procathepsin L [7], 0.0071 min⁻¹. The same compound had an inhibition in [5] of 85 to 100%.
As to `CC(=O)/C=C/[C@H](CCc1ccccc1)NC(=O)[C@H](Cc1ccccc1)NC(=O)c1ccc(Cl)cc1`, the Ki on Rhodesain worked out at 0.029 nM; at Procathepsin L [3], 0.6 nM. The K in assay [1] turned out to be 29300 ×10³ /M/min; at Procathepsin L [6], 3030 ×10³ /M/min. Besides, the Kinact in assay [2] was found to be 0.0008 min⁻¹; at Procathepsin L [7] it was 0.0018 min⁻¹. Besides, the EC50 in assay [4] was determined as 4800 nM; in assay [8] it was 3200 nM. Also, the inhibition in assay [5] lay within 85 to 100%.
As to `CC(=O)/C=C/[C@H](CCc1ccccc1)NC(=O)[C@H](Cc1ccccc1)NC(=O)c1ccc(F)cc1`, the Ki at Rhodesain amounted to 0.0011 nM; on Procathepsin L [3], 1.5 nM. The K was 881000 ×10³ /M/min in [1] and 1230 ×10³ /M/min at Procathepsin L [6]. In addition, the values for the Kinact (in [2]; on Procathepsin L [7]) were 0.0009 min⁻¹ and 0.0018 min⁻¹, respectively. Besides, the EC50 in assay [4] came out at 5100 nM; in assay [8], 3600 nM. In [5], the inhibition fell in the range of 85 to 100%. In addition, in [9], the inhibition entry is “Active”.
On to `CC(=O)/C=C/[C@H](CCc1ccccc1)NC(=O)[C@H](Cc1ccccc1)NC(=O)N1CCOCC1`, for which the results for the Ki at Rhodesain and at Procathepsin L [3] were 3.1 nM and 175 nM, respectively. In addition, the K came to 157 ×10³ /M/min in assay [1] and 23 ×10³ /M/min on Procathepsin L [6]. In addition, the Kinact stood at 0.00049 min⁻¹ in assay [2] and 0.0039 min⁻¹ on Procathepsin L [7]. Further, the inhibition in assay [5] lay within 85 to 100%.
As to `CC(=O)/C=C/[C@H](CCc1ccccc1)NC(=O)[C@H](Cc1ccccc1)NC(=O)c1ccccc1F`, the Ki turned out to be 0.003 nM at Rhodesain and 5.3 nM on Procathepsin L [3]. The results for the K (in [1]; at Procathepsin L [6]) were 230000 ×10³ /M/min and 313 ×10³ /M/min, respectively. Besides, the Kinact in assay [2] was found to be 0.0006 min⁻¹; on Procathepsin L [7], 0.0011 min⁻¹. This compound gave an inhibition in assay [5] of 85 to 100%.
For the compound `CC(=O)/C=C/[C@H](CCc1ccccc1)NC(=O)[C@H](Cc1ccccc1)NC(=O)c1cc(F)cc(F)c1`, the Ki was 0.015 nM on Rhodesain and 14.8 nM at Procathepsin L [3]. Further, the figures for the K (in [1]; on Procathepsin L [6]) were 113000 ×10³ /M/min and 156 ×10³ /M/min, respectively. Also, the Kinact worked out at 0.0016 min⁻¹ in assay [2] and 0.0022 min⁻¹ at Procathepsin L [7]. Besides, the EC50 in assay [4] is 4000 nM; in assay [8], 3400 nM. For the same compound, the inhibition in [5] was in the range of 85 to 100%.
As for `CC(=O)/C=C/[C@H](CCc1ccccc1)NC(=O)[C@H](CCc1ccccc1)NC(=O)OCc1ccccc1`, the Ki at Rhodesain is 5.54 nM; at Procathepsin L [3], 453 nM. Moreover, the K in assay [1] was determined as 137 ×10³ /M/min; on Procathepsin L [6] it was 12 ×10³ /M/min. Besides, the Kinact is 0.00072 min⁻¹ in assay [2] and 0.0056 min⁻¹ on Procathepsin L [7]. Besides, the EC50 in assay [4] is 550 nM; in assay [8], 440 nM. This compound displayed an inhibition in assay [5] of 85 to 100%.
In the case of `CC(=O)/C=C/[C@H](CCc1ccccc1)NC(=O)[C@H](Cc1ccccc1)NC(=O)c1ccc(C(F)(F)F)cc1`, the values for the Ki on Rhodesain and at Procathepsin L [3] were 0.0044 nM and 4.1 nM, respectively. For the same compound, the K amounted to 175000 ×10³ /M/min in assay [1] and 380 ×10³ /M/min at Procathepsin L [6]. The figures for the Kinact (in [2]; at Procathepsin L [7]) were 0.00075 min⁻¹ and 0.0015 min⁻¹, respectively. For the same compound, in assay [5], the inhibition is 85 to 100%.
Consider `CC(=O)/C=C/[C@H](CCc1ccccc1)NC(=O)[C@H](Cc1ccccc1)NC(=O)c1c(F)cccc1F`, for which the Ki was found to be 0.0076 nM on Rhodesain and 230 nM on Procathepsin L [3]. Besides, the K was 151000 ×10³ /M/min in [1] and 8.9 ×10³ /M/min on Procathepsin L [6]. Moreover, the results for the Kinact (in assay [2]; at Procathepsin L [7]) were 0.0012 min⁻¹ and 0.002 min⁻¹, respectively. Further, the inhibition in [5] is 85 to 100%.
With `CC(=O)/C=C/[C@H](CCc1ccccc1)NC(=O)[C@H](Cc1ccccc1)NC(=O)Cc1ccc2c(c1)OCO2`, the Ki at Rhodesain came out at 2.1 nM; at Procathepsin L [3], 90.3 nM. In addition, the results for the K (in assay [1]; on Procathepsin L [6]) were 435 ×10³ /M/min and 59 ×10³ /M/min, respectively. Moreover, the Kinact in assay [2] stood at 0.00085 min⁻¹; at Procathepsin L [7] it was 0.0053 min⁻¹. The inhibition in [5] lay in the range of 85 to 100%.
Turning to `CC(=O)/C=C/[C@H](CCc1ccccc1)NC(=O)[C@H](Cc1ccccc1)NC(=O)N1CCN(C)CC1`, the Ki on Rhodesain came out at 1.8 nM; on Procathepsin L [3] it was 158 nM. The K was 266 ×10³ /M/min in assay [1] and 31 ×10³ /M/min on Procathepsin L [6]. Also, the Kinact in assay [2] amounted to 0.00042 min⁻¹; at Procathepsin L [7], 0.0047 min⁻¹. Besides, the inhibition in [5] was 85 to 100%.
Take `CC(=O)/C=C/[C@H](CCc1ccccc1)NC(=O)[C@H](Cc1ccccc1)NC(=O)c1cccc(F)c1`: the Ki at Rhodesain worked out at 0.023 nM; at Procathepsin L [3], 47 nM. The K was found to be 149000 ×10³ /M/min in assay [1] and 41 ×10³ /M/min on Procathepsin L [6]. The Kinact is 0.0032 min⁻¹ in assay [2] and 0.0019 min⁻¹ on Procathepsin L [7]. In addition, in assay [5], the inhibition was in the range of 85 to 100%.
As to `CC(=O)/C=C/[C@H](CCc1ccccc1)NC(=O)[C@H](Cc1ccccc1)NC(=O)c1ccc2c(c1)OCO2`, the Ki on Rhodesain came to 0.034 nM; at Procathepsin L [3], 10.2 nM. The results for the K (in assay [1]; on Procathepsin L [6]) were 15300 ×10³ /M/min and 157 ×10³ /M/min, respectively. For the same compound, the Kinact was 0.0005 min⁻¹ in assay [2] and 0.0016 min⁻¹ at Procathepsin L [7]. The results for the 50% effective concentration (EC50) in [4] and in assay [8] were 5000 nM and 3700 nM, respectively. Further, the inhibition in assay [5] lay in the range of 85 to 100%.
